Screening data from PubChem BioAssay.
NS3 helicase inh – inhibitors of Hepatitis C virus NS3 helicase. NS3 helicase DNA unwinding, Cy5 molecular beacon fluorescence. inhibition, % at 10.9 µM. 290,000 tested, 0.56% active. AID 1800;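 active = inhibition above the mean of all tested compounds plus 3 SD, set per campaign, cut at about 35% in these data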;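 note: 0% = DMSO wells and 100% = thioflavine S control wells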
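Measured by: Cy5 fluorescence, 0 and 60 min reads / Assay system: NS3 helicase fragment of HCV / Control set: low DMSO, high thioflavine S at 110 µM / Times: 1 h reaction at 25 °C, ATP-initiated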
MEKK3 PB1 HTS – modulators (inhibitors or enhancers) of MEK5 binding to human MEKK3 PB1 domain; bead-based flow cytometry, Alexa488-MEK5 binding to MEKK3; actives lie on both sides; 0 = blocked by unlabeled MEK5, 100 = vehicle; binding response (% of control), % at 10 µM; 290,000 tested, 1.4% active; AID 1529;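 active = binding response more than 3 SD above or below the average of its plate-row segment, actives on both sides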;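 note: Alexa488 bead fluorescence after subtracting the streptavidin-only scavenger bead signal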
Target sequence (Q99759 whole entry, looked up, the tested form may be a part): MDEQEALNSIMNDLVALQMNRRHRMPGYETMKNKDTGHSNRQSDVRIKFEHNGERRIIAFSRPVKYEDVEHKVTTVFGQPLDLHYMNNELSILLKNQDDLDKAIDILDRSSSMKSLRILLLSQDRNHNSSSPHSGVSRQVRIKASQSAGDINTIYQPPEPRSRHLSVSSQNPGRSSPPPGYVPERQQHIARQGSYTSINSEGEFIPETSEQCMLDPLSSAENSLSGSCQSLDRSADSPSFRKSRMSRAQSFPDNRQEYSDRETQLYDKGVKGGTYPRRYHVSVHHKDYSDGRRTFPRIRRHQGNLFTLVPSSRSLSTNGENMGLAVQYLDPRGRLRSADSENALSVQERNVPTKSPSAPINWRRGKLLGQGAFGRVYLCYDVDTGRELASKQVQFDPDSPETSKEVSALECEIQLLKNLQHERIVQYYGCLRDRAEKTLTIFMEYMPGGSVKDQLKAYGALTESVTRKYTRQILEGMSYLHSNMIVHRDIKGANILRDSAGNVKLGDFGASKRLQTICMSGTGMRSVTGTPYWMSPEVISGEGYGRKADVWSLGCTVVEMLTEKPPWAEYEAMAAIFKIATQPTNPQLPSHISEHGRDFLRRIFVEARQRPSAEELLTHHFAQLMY
T cruzi repl – blocks replication of Trypanosoma cruzi | inhibition, % (no concentration beside the values) | T. cruzi beta-gal in NIH3T3, luminescence, 90 h | 300,000 tested, 1.4% active | AID 1885;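 active = mean inhibition across valid replicates above about 55%, limit read from the data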;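 note: signal also drops with host cell toxicity which is not excluded here; 0% = plate median of DMSO wells and 100% = zero luminescence signal; higher percent means less beta-gal luminescence so fewer parasites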
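Incubation – ≥90 h infection period, 3 h prior cell attachment · System – NIH/3T3 fibroblasts plus reporter T. cruzi · Doses – compound pinned at 50 nL/well, DMSO · Read-out basis – percent inhibition of parasite-derived β-gal signal · Signal – luminescent β-galactosidase signal after 60 min lysis · Also added – 5000 T. cruzi trypomastigotes/well · Medium – Low-serum DMEM with 2% FBS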
DNA FID counter – displaces DNA intercalator in HCV helicase counter-screen | DNA fluorescent intercalator displacement, fluorescence | inhibition, % at 7.9 µM | 290,000 tested, 0.17% active | AID 1845; in the data active = inhibition above about 37%;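 note: 0% = vehicle and 100% = reference compound; higher means more ethidium bromide displaced from hairpin DNA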
MEKK2 mut-MEK5 – signal of MEK5 binding to mutant human MEKK2 PB1 domain; bead flow cytometry, Alexa488-MEK5 binding to MEKK2 mutant; 290,000 tested, 0.35% active; percent response, % at 10 µM; in the data active = percent response above about 24%, passing the limit was not always enough
MEKK2 WT-MEK5 – raises or lowers MEK5 binding to wildtype human MEKK2 PB1 domain; 290,000 tested, 1.1% active; AID 1531; binding response (% of control), % at 10 µM; bead flow cytometry, Alexa488-MEK5 binding to MEKK2 WT; actives lie on both sides; Q9Y2U5; in the data active = binding response below about 67% or above about 130%
MEKK2wt confirm – raises or lowers MEK5 binding to wildtype human MEKK2, retest; bead flow cytometry, Alexa488-MEK5 binding to MEKK2 WT; actives lie on both sides; AID 1892; 5,900 tested, 2.4% active; shares compounds with MEKK3 PB1 HTS; binding response (% of control), % at 10 µM; in the data active = binding response below about 16% or above about 210%; inactive = in between
MEKK2mut confirm – signal of MEK5 binding to mutant human MEKK2, retest; shares compounds with MEKK3 PB1 HTS; percent response, % at 10 µM; AID 1893; 5,900 tested, 2% active; bead flow cytometry, Alexa488-MEK5 binding to MEKK2 mutant; in the data active = percent response mostly above about 71%, no sharp cut-off; inactive = mostly below about 38%;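 note: higher means compound restores mutant binding toward wildtype level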
MEKK3 confirm – MEKK3-MEK5 PB1 inhibition, single concentration confirmation. binding response (% of control), % at 10 µM. bead flow cytometry, Alexa488-MEK5 binding to MEKK3; active compounds read low. 5,900 tested, 1.8% active. AID 1894. shares compounds with MEKK3 PB1 HTS;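 active = binding response below 72% of control, or above a set upper limit, though filed actives all read lower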;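 note: 100% = DMSO only wells and 0% = binding blocked by excess unlabeled MEK5; lower values mean stronger disruption of MEK5 binding to MEKK3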
Numbers without * were called inactive; . = not tested or not shown; [ ] = dose if it differs, or a comment. Most compounds without a hit are left out; they make up all but 4.1% or so of the library.

SMILES	NS3 helicase inh	MEKK3 PB1 HTS	T cruzi repl	DNA FID counter	MEKK2 mut-MEK5	MEKK2 WT-MEK5	MEKK2wt confirm	MEKK2mut confirm	MEKK3 confirm
CC(=O)Nc1nnc(SCC(=O)N2CCN(Cc3ccccc3)CC2)s1	3	75*[inhibitor]	-2	0	3	105	103	-1	103
COc1ccc(CCN2C(=O)C(Oc3ccccc3C)C2c2ccc3c(c2)OCO3)cc1OC (stereo unspecified)	-21	100	-4	-36	3	100	.	.	.
Cn1c(SCc2nc3ccccc3n2CCO)nc2ccccc21	18	125*	-14	-8	7	125	105	1	104
COc1cc(CNCCc2ccccc2)cc(Cl)c1OCc1ccccc1	-47	101	37	24	37	192*	202	73*	112
COCC(C)N=C1NN=C(c2c[nH]c3ccccc23)CS1 (stereo unspecified)	-43	106	-11	-11	1	108	.	.	.
C/C(=N\NC(=O)c1cccc(F)c1)c1ccc(NC(=O)Cc2ccccc2)cc1	-2	103	.	-22	3	103	.	.	.
Cc1ccc(-c2nc3ccccc3n3nnnc23)cc1	6	82*[inhibitor]	-28	1	-6	86	98	-10	101
Cc1ccc(NC(=O)c2ccc(NCCCN3CCC(C)CC3)c([N+](=O)[O-])c2)cc1F	-81	105	0	41*	23	158*	153	34	107
O=C(/C=C/c1ccco1)Nc1ccc(-c2nc3ccccc3[nH]2)cc1	-59	35*[inhibitor]	-45	13	-5	47*[inhibitor]	76	-18	79
COc1cc(C)ccc1OCCOCCOc1ccccc1Br	-15	.	12	-27	.	.	.	.	.
CCOc1ccc(NC(=O)CC2C(=O)N(c3ccccc3)C(=S)N2Cc2ccccn2)cc1 (stereo unspecified)	-16	1.0*[inhibitor]	13	-15	-18	1.0*[inhibitor]	107	3	101
CCc1nn2cc(C(=O)c3cc(Cl)ccc3O)cnc2c1-c1ccc(F)cc1	-6	108	2	5	-1	96	.	.	.
COc1ccccc1N1CCN(C(=O)CSc2nc(-c3ccccc3)cc(=O)[nH]2)CC1	-7	103	-6	-19	-1	103	.	.	.
Cc1ncoc1C(=O)Nc1ccc2c(c1)OCCO2	-1	101	-17	1	6	102	.	.	.
CCS(=O)(=O)Nc1cccc(C2=NN(S(=O)(=O)c3ccccc3)C(c3cccs3)C2)c1 (stereo unspecified)	-13	21*[inhibitor]	-24	-16	106*	.	96	-10	95
COc1cc(-c2n[nH]c(=S)n2-c2cc(C(F)(F)F)ccc2Cl)cc(OC)c1OC	17	144*	13	-37	0	108	100	-3	103
c1ccc(COc2ccc(-c3sc(Nc4ccccc4)n[n+]3-c3ccccc3)cc2)cc1	-91	109	32	15	38*	221*	185	55	110
O=C(CN1CCCCC1)N/N=C/c1cc2ccccc2nc1Cl	0	100	-29	3	-3	102	.	.	.
COc1ccc(C(=O)C2CCCN(Cc3cn[nH]c3-c3ccccc3)C2)cc1OC (stereo unspecified)	2	103	6	1	-6	92	.	.	.
Clc1ccc(-c2cn3cc(Br)ccc3n2)cc1Cl	7	150*	-12	-2	0	109	93	-2	100
CC(C)C[C@H](NC(=O)c1cc2cc(Cl)ccc2n1C)C(=O)N1CCC(C(=O)O)CC1	-7	99	3	-31	1	100	.	.	.
Cc1ccc(CN=c2c([N+](=O)[O-])nn(-c3ccc4c(c3)OCCO4)n2O)cc1	-2	94	32	-6	-2	93	.	.	.
CC(NC(=O)C(=O)NCCC1=CCCCC1)c1ccccc1 (stereo unspecified)	-5	139*	3	-6	0	105	98	-2	98
COc1cc(C(CCN2CCCC(C)C2)c2c(OC)cc(OC)c3c2OC(=O)CC3c2ccc(N(C)C)cc2)cc(OC)c1OC (stereo unspecified)	.	96	11	.	14	136*	136	16	100
CCOC(=O)c1c(-c2ccc(-c3ccccc3)cc2)csc1NC(=O)CNCCN(C)C	-79	117	47	19	69*	286*	238*	141*	115
SMILES	NS3 helicase inh	MEKK3 PB1 HTS	T cruzi repl	DNA FID counter	MEKK2 mut-MEK5	MEKK2 WT-MEK5	MEKK2wt confirm	MEKK2mut confirm	MEKK3 confirm
COc1cccc(CN2CC(C(=O)NCCCn3cccn3)CCC2=O)c1 (stereo unspecified)	-11	97	-10	-8	4	99	.	.	.
COc1cc2c(C(=O)OCCN(C)C)c(CSc3ccccc3)n(C)c2cc1Br	-56	99	34	5	-9	146*	153	28	108
O=C(Nc1ccccn1)C1CCN(c2ncnc3c2nc2n3CCCCC2)CC1	0	100	-16	-36	-5	94	.	.	.
Cc1ccc(C(=O)N/C(=C\c2cccc([N+](=O)[O-])c2)C(=O)NC(Cc2ccccc2)C(=O)O)cc1 (stereo unspecified)	24	105	-14	-13	7	109	.	.	.
CCOc1cc(/C=C(\C#N)C(=O)NCc2cccnc2)ccc1O	4	101	-14	-4	-1	97	.	.	.
O=C(Nc1cccc(Cl)c1)N1CCN(C/C=C/c2ccccc2)CC1	-10	107	18	-6	16	139*	113	8	101
Cc1nc(C)c(C(=O)Nc2cccc(Cl)c2)o1	9	77*[inhibitor]	-20	-4	-6	84	103	4	101
CCc1ccc(Nc2n[n+](-c3ccccc3)c(-c3ccc(N(CC)CC)cc3)s2)cc1	-72	101	58*	-4	277*	65*	164	50	94
Cc1ccc(-n2nc3c(=O)n(CC(=O)NCc4cccs4)nc(C)c3c2C)cc1	-3	101	-6	-30	-1	103	.	.	.
O=C(CN1C(=O)CSc2ccc(S(=O)(=O)N3CCOCC3)cc21)NCc1ccc(F)cc1	1	98	-14	-14	3	101	.	.	.
O=C(CSc1n[nH]c(-c2ccncc2)n1)Nc1ccc(Cl)c(C(=O)O)c1	11	101	-2	-1	1	103	.	.	.
CCN(CCCNC(=O)c1cc2c(-c3cccc(OC)c3)nn(C)c2s1)Cc1ccccc1	-91	108	42	22	31*	149*	166	50	107
CCOC(=O)c1sc(NC(=O)Nc2ccc(Cl)cc2)cc1C	1	115	65*	17	10	138*	-2.0*[inhibitor]	15	95
